Several values for one entry are separate records, joined by “and”; a condition that tells them apart may be missing. Identical values can stand only once.
Test system: U2OS
Assay: Multiplex assay against U2OS
Format: toxicity, cell-based
Settings: human, 10 µM, compound concentration 10 uM
Summary of the method: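 Four dyes were applied at seeding to live cells: Hoechst33342, BioTracker Green Microtubule Cytoskeleton Dye, MitoTracker Red and Annexin V Alexa Fluor 680. Imaging after compound addition used a CQ1 microscope at 37°C and 5% CO2. CellPathfinder machine-learning gating then sorted cells into Hoechst high-intensity objects or normal cells, normal cells into healthy, pyknosed or fragmented nuclei, and pyknosed cells into mitotic or apoptotic, with tubulin, mitochondrial-mass and membrane-permeability phenotypes given as per cents of healthy-nucleus cells.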

CCOCCn1cc(C(=O)Nc2ccc(-n3nc(-c4cccnc4)cc3C(F)(F)F)cn2)ccc1=O [BI 1935]
Population Apoptotic (%) (12 h, replicate 1): 22% and 50% and 42%
Population Healthy Nuclei (%) (12 h, replicate 1): 82% and 63% and 91%
Population Hoechst High Intensity Objects (%) (12 h, replicate 1): 4% and 8% and 3%
Population Mitotic Cells (%) (12 h, replicate 1): 77% and 50% and 57%
Population Normal (%) (12 h, replicate 1): 95% and 91% and 96%
Total Cell Count (12 h, replicate 1): 162 and 131 and 216
Population Apoptotic (%) (12 h, replicate 2): 28% and 47% and 16%
Population Fragmented Nuclei (%) (12 h, replicate 2): 5% and 8% and 12%
Population Healthy Nuclei (%) (12 h, replicate 2): 77% and 65%
Population Hoechst High Intensity Objects (%) (12 h, replicate 2): 10% and 7% and 9%
Population Mitochondria Different-Phenotype (%) (12 h, replicate 2): 22% and 47% and 19%
Population Mitotic Cells (%) (12 h, replicate 2): 71% and 52% and 83%
Population Normal (%) (12 h, replicate 2): 89% and 92% and 90%
Total Cell Count (12 h, replicate 2): 89 and 79 and 129
Population Apoptotic (%) (24 h, replicate 1): 42% and 33% and 27%
Population Healthy Nuclei (%) (24 h, replicate 1): 62% and 86% and 91%
Population Hoechst High Intensity Objects (%) (24 h, replicate 1): 6% and 3%
Population Mitochondria Different-Phenotype (%) (24 h, replicate 1): 51% and 17% and 20%
Population Mitotic Cells (%) (24 h, replicate 1): 57% and 66% and 72%
Population Normal (%) (24 h, replicate 1): 93% and 96%
Total Cell Count (24 h, replicate 1): 147 and 211 and 291
Population Apoptotic (%) (24 h, replicate 2): 46% and 40% and 66%
Population Fragmented Nuclei (%) (24 h, replicate 2): 3% and 9%
Population Healthy Nuclei (%) (24 h, replicate 2): 82% and 66%
Population Hoechst High Intensity Objects (%) (24 h, replicate 2): 7% and 8%
Population Mitochondria Different-Phenotype (%) (24 h, replicate 2): 27% and 50%
Population Mitotic Cells (%) (24 h, replicate 2): 53% and 60% and 33%
Population Normal (%) (24 h, replicate 2): 92% and 91%
Population Tubulin-Different-Phenotype (%) (24 h, replicate 2): 27% and 44% and 22%
Total Cell Count (24 h, replicate 2): 101 and 92 and 149
Population Apoptotic (%) (48 h, replicate 1): 51%
Population Fragmented Nuclei (%) (48 h, replicate 1): 16%
Population Healthy Nuclei (%) (48 h, replicate 1): 64%
Population Hoechst High Intensity Objects (%) (48 h, replicate 1): 10%
Population Membrane Permeable-Phenotype (%) (48 h, replicate 1): 15%
Population Mitochondria Different-Phenotype (%) (48 h, replicate 1): 26%
Population Mitotic Cells (%) (48 h, replicate 1): 48%
Population Normal (%) (48 h, replicate 1): 89%
Population Pyknosed Nuclei (%) (48 h, replicate 1): 19%
Population Tubulin-Different-Phenotype (%) (48 h, replicate 1): 51%
Total Cell Count (48 h, replicate 1): 178
Population Apoptotic (%) (48 h, replicate 2): 52%
Population Fragmented Nuclei (%) (48 h, replicate 2): 7%
Population Healthy Nuclei (%) (48 h, replicate 2): 73%
Population Hoechst High Intensity Objects (%) (48 h, replicate 2): 4%
Population Membrane Permeable-Phenotype (%) (48 h, replicate 2): 17%
Population Mitochondria Different-Phenotype (%) (48 h, replicate 2): 30%
Population Mitotic Cells (%) (48 h, replicate 2): 47%
Population Normal (%) (48 h, replicate 2): 95%
Population Tubulin-Different-Phenotype (%) (48 h, replicate 2): 40%
Total Cell Count (48 h, replicate 2): 114

— ChEMBL document CHEMBL4689842, “EUbOPEN Chemogenomics Library wave 1” (2021)
